Measurements taken from ChEMBL document CHEMBL1137710, “Synthesis and in vitro antitumor activity of new quinoxaline derivatives” (2009).

How the values were obtained:
Type in all cases: functional
NCI-H460 [1] = test: Anticancer activity against human NCI-H460 cells assessed as cell growth at 100 uM after 48 hrs by sulforhodamine B assay; conditions: NCI-H460, 48 h, read-out: Activity
MCF7 [2] = test: Anticancer activity against human MCF7 cells assessed as cell growth at 100 uM after 48 hrs by sulforhodamine B assay; conditions: MCF7, 48 h, read-out: Activity
SF-268 [3] = test: Anticancer activity against human SF268 cells assessed as cell growth at 100 uM after 48 hrs by sulforhodamine B assay; conditions: SF-268, 48 h, read-out: Activity
[4] = Growth inhibition of human […] cells after 48 hrs by sulforhodamine B assay
How it was run: (§1)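 NCI 60-human-tumor-cell-line panel, with compounds tested over a 5-log dose range. Values are taken from dose-response curves as log10 molar concentrations: GI50 is 50% net growth inhibition, TGI is total growth inhibition, and LC50 is 50% net cell death.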

A549 = test: Growth inhibition of human A549 cells after 48 hrs by sulforhodamine B assay; conditions: A549, 48 h; how it was run: as §1
NCI-H23 = test: Growth inhibition of human NCI-H23 cells after 48 hrs by sulforhodamine B assay; conditions: NCI-H23, 48 h; how it was run: as §1
NCI-H460 [5] = test: Growth inhibition of human NCI-H460 cells after 48 hrs by sulforhodamine B assay; conditions: NCI-H460, 48 h; how it was run: as §1
COLO 205 = test: Growth inhibition of human COLO205 cells after 48 hrs by sulforhodamine B assay; conditions: COLO 205, 48 h; how it was run: as §1
HCT-116 = test: Growth inhibition of human HCT116 cells after 48 hrs by sulforhodamine B assay; conditions: HCT-116, 48 h; how it was run: as §1
SW-620 = test: Growth inhibition of human SW620 cells after 48 hrs by sulforhodamine B assay; conditions: SW-620, 48 h
How it was run: (§2)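 Run in the NCI 60-human-tumour-cell-line panel, tested over a 5-log dose range. Dose–response curves gave three values per cell line, each as a log10 molar concentration: GI50 (50% inhibition of net cell growth), TGI (total inhibition of net growth) and LC50 (50% net cell death). The mean graph midpoint is the arithmetic mean over all lines, with insensitive lines entered at the highest concentration tested.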

SF-268 [6] = test: Growth inhibition of human SF268 cells after 48 hrs by sulforhodamine B assay; conditions: SF-268, 48 h; how it was run: as §1
SF-295 = test: Growth inhibition of human SF295 cells after 48 hrs by sulforhodamine B assay; conditions: SF-295, 48 h; how it was run: as §1
SNB-19 = test: Growth inhibition of human SNB19 cells after 48 hrs by sulforhodamine B assay; conditions: SNB-19, 48 h; how it was run: as §2
U-251 = test: Growth inhibition of human U251 cells after 48 hrs by sulforhodamine B assay; conditions: U-251, 48 h; how it was run: as §2
M14 = test: Growth inhibition of human M14 cells after 48 hrs by sulforhodamine B assay; conditions: M14, 48 h; how it was run: as §1
SK-MEL-28 = test: Growth inhibition of human SK-MEL-28 cells after 48 hrs by sulforhodamine B assay; conditions: SK-MEL-28, 48 h; how it was run: as §1
SK-MEL-5 = test: Growth inhibition of human SK-MEL-5 cells after 48 hrs by sulforhodamine B assay; conditions: SK-MEL-5, 48 h; how it was run: as §1
UACC-257 = test: Growth inhibition of human UACC257 cells after 48 hrs by sulforhodamine B assay; conditions: UACC-257, 48 h; how it was run: as §2
UACC-62 = test: Growth inhibition of human UACC62 cells after 48 hrs by sulforhodamine B assay; conditions: UACC-62, 48 h; how it was run: as §2
IGROV-1 = test: Growth inhibition of human IGROV1 cells after 48 hrs by sulforhodamine B assay; conditions: IGROV-1, 48 h; how it was run: as §1
OVCAR-4 = test: Growth inhibition of human OVCAR4 cells after 48 hrs by sulforhodamine B assay; conditions: OVCAR-4, 48 h; how it was run: as §1
OVCAR-8 = test: Growth inhibition of human OVCAR8 cells after 48 hrs by sulforhodamine B assay; conditions: OVCAR-8, 48 h; how it was run: as §1
SK-OV-3 = test: Growth inhibition of human SKOV3 cells after 48 hrs by sulforhodamine B assay; conditions: SK-OV-3, 48 h; how it was run: as §1
RXF 393 = test: Growth inhibition of human RXF393 cells after 48 hrs by sulforhodamine B assay; conditions: RXF 393, 48 h; how it was run: as §1
TK-10 = test: Growth inhibition of human TK10 cells after 48 hrs by sulforhodamine B assay; conditions: TK-10, 48 h; how it was run: as §2
PC-3 = test: Growth inhibition of human PC3 cells after 48 hrs by sulforhodamine B assay; conditions: PC-3, 48 h; how it was run: as §1
DU-145 = test: Growth inhibition of human DU145 cells after 48 hrs by sulforhodamine B assay; conditions: DU-145, 48 h; how it was run: as §1
MDA-MB-231 = test: Growth inhibition of human MDA-MB-231 cells after 48 hrs by sulforhodamine B assay; conditions: MDA-MB-231, 48 h; how it was run: as §1
MDA-MB-435 = test: Growth inhibition of human MDA-MB-435 cells after 48 hrs by sulforhodamine B assay; conditions: MDA-MB-435, 48 h; how it was run: as §1
MCF7 [7] = test: Growth inhibition of human MCF7 cells after 48 hrs by sulforhodamine B assay; conditions: MCF7, 48 h; how it was run: as §1
[8] = read-out: pLC50 (the source's name) (converted)

Nc1cc(N)c2nc(-c3ccccc3)c(Sc3ccc(Cl)c(Cl)c3)nc2c1
growth at 100 µM (NCI-H460 [1]): 0% | growth at 100 µM (MCF7 [2]): 12% | growth at 100 µM (SF-268 [3]): 11% | GI50 [4]: 3.8 µM | LC50 [4]: > 100 µM | TGI ([4]; read-out: pTGI (converted)): 31.6 µM | GI50 (A549): 13.5 µM | LC50 (A549): > 100 µM | TGI (A549; read-out: pTGI (converted)): 52.5 µM | GI50 (NCI-H23): 12.6 µM | LC50 (50% net cell kill concentration) (NCI-H23): 95.5 µM | TGI (NCI-H23; read-out: pTGI (converted)): 34.7 µM | GI50 (NCI-H460 [5]): 10.5 µM | LC50 (50% net cell kill) (NCI-H460 [5]): > 100 µM | TGI (NCI-H460 [5]; read-out: pTGI (converted)): 33.9 µM | GI50 (COLO 205): 10.7 µM | LC50 (50% net cell kill) (COLO 205): > 100 µM | TGI (COLO 205; read-out: pTGI (converted)): 33.9 µM | GI50 (HCT-116): 9.33 µM | LC50 (concentration causing 50% net cell death) (HCT-116): > 100 µM | TGI (HCT-116; read-out: pTGI (converted)): 47.9 µM | GI50 (SW-620): 20.9 µM | CC50 (SW-620; [8]): > 100 µM | TGI (SW-620; read-out: pTGI (converted)): 83.2 µM | GI50 (SF-268 [6]): 13.8 µM | LC50 (SF-268 [6]): > 100 µM | TGI (SF-268 [6]; read-out: pTGI (converted)): 51.3 µM | GI50 (SF-295): 17.8 µM | LC50 (50% net cell kill) (SF-295): > 100 µM | TGI (SF-295; read-out: pTGI (converted)): 60.3 µM | GI50 (SNB-19): 17 µM | LC50 (SNB-19): > 100 µM | TGI (SNB-19; read-out: pTGI (converted)): 57.5 µM | GI50 (U-251): 10.2 µM | LC50 (50% net cell kill) (U-251): > 100 µM | TGI (U-251; read-out: pTGI (converted)): > 100 µM | GI50 (M14): 32.4 µM | CC50 (M14; [8]): > 100 µM | TGI (M14; read-out: pTGI (converted)): > 100 µM | GI50 (SK-MEL-28): 13.8 µM | CC50 (SK-MEL-28; [8]): > 100 µM | TGI (SK-MEL-28; read-out: pTGI (converted)): 57.5 µM | GI50 (SK-MEL-5): 21.4 µM | CC50 (SK-MEL-5; [8]): > 100 µM | TGI (SK-MEL-5; read-out: pTGI (converted)): 95.5 µM | GI50 (UACC-257): 17.8 µM | CC50 (UACC-257; [8]): > 100 µM | TGI (UACC-257; read-out: pTGI (converted)): 58.9 µM | GI50 (UACC-62): 6.76 µM | CC50 (UACC-62; [8]): > 100 µM | TGI (UACC-62; read-out: pTGI (converted)): 42.7 µM | GI50 (IGROV-1): 2950 nM | CC50 (IGROV-1; [8]): > 100 µM | TGI (IGROV-1; read-out: pTGI (converted)): 27.5 µM | GI50 (OVCAR-4): 20 µM | CC50 (OVCAR-4; [8]): > 100 µM | TGI (OVCAR-4; read-out: pTGI (converted)): > 100 µM | GI50 (OVCAR-8): 24.5 µM | CC50 (OVCAR-8; [8]): > 100 µM | TGI (OVCAR-8; read-out: pTGI (converted)): > 100 µM | GI50 (SK-OV-3): 14.8 µM | CC50 (SK-OV-3; [8]): > 100 µM | TGI (SK-OV-3; read-out: pTGI (converted)): 39.8 µM | GI50 (RXF 393): 12.3 µM | CC50 (RXF 393; [8]): 60.3 µM | TGI (RXF 393; read-out: pTGI (converted)): 26.9 µM | GI50 (TK-10): 5.89 µM | CC50 (TK-10; [8]): 53.7 µM | TGI (TK-10; read-out: pTGI (converted)): 20 µM | GI50 (PC-3): 3.47 µM | CC50 (PC-3; [8]): > 100 µM | TGI (PC-3; read-out: pTGI (converted)): 15.5 µM | GI50 (DU-145): 1510 nM | CC50 (DU-145; [8]): 9.77 µM | TGI (DU-145; read-out: pTGI (converted)): 3.8 µM | GI50 (MDA-MB-231): 16.6 µM | CC50 (MDA-MB-231; [8]): > 100 µM | TGI (MDA-MB-231; read-out: pTGI (converted)): 53.7 µM | GI50 (MDA-MB-435): 18.2 µM | CC50 (MDA-MB-435; [8]): > 100 µM | TGI (MDA-MB-435; read-out: pTGI (converted)): 60.3 µM | GI50 (MCF7 [7]): 5.25 µM | CC50 (MCF7 [7]; [8]): > 100 µM | TGI (MCF7 [7]; read-out: pTGI (converted)): 38 µM
